Data reported in ChEMBL document CHEMBL1144781, “Identification of promiscuous small molecule activators in high-throughput enzyme activation screens” (J Med Chem, 2008).
Activity calls are given as the source filed them. The rule behind the calls is not given here.

Tests used:
[1] = molecular target: T1, Caspase-3 (Homo sapiens) (UniProt P42574); experiment: Activation of caspase 3 after 30 mins
T1 sequence (whole entry): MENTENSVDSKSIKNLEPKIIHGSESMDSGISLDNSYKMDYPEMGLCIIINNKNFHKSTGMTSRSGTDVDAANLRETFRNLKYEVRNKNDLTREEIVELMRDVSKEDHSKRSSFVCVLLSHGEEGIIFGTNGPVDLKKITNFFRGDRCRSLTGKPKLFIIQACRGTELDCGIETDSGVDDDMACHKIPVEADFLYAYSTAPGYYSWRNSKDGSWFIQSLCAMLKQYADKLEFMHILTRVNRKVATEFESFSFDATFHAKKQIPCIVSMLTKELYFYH

[2] = molecular target: T2, Caspase-2 (Homo sapiens, UniProt P42575); experiment: Activation of procaspase 2 after 24 hrs
T2 sequence (P42575 whole entry): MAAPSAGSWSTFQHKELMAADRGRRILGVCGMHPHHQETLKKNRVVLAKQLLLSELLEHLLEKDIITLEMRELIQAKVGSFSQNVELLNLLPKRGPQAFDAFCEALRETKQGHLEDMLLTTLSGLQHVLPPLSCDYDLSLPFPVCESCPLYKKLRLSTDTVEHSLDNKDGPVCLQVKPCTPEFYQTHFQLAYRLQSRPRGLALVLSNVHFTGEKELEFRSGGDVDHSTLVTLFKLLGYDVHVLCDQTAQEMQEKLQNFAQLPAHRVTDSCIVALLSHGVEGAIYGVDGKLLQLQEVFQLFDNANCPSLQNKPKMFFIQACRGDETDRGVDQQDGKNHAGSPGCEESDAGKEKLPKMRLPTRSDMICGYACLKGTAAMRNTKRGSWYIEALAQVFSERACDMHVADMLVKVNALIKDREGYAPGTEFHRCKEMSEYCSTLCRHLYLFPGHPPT

[3] = Activation of alkaline phosphatase after 30 mins
[4] = Activation of procaspase 2 in presence of BSA
[5] = molecular target: T3, Caspase-2 (Homo sapiens) (UniProt P42575); experiment: Increase in procaspase 2 activity after 30 mins in presence of surfactant CHAPS
T3 sequence (whole entry): T2 sequence (P42575 whole entry)
Procedure, shortened: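 Procaspase-2 was preincubated with compound for a short time (30 min) in CHAPS-containing buffer. Ac-VDVAD-pNA cleavage was then followed by absorbance at 405 nm.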

[6] = molecular target: T3, Caspase-2 (Homo sapiens); experiment: Increase in procaspase 2 activity after 16 hrs in presence of surfactant CHAPS
Procedure, shortened: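 Procaspase-2 was incubated with compound for 16 h in buffer containing CHAPS. Activity was then read by adding Ac-VDVAD-pNA substrate and monitoring absorbance at 405 nm.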

SMILES	Activity [1]	EC50 [2] [µM]	also measured
C[C@@H](CCC(=O)NCCC[N+](C)(C)CCCS(=O)(=O)[O-])[C@H]1CC[C@H]2[C@@H]3[C@H](O)C[C@@H]4C[C@H](O)CC[C@]4(C)[C@H]3C[C@H](O)[C@]12C	Active	–	Activity [4]: inactive
NCCCNCCCCNCCCN [SPERMINE]	Active	8.5	–
CCCCCCCCCCCCCCCC[n+]1ccccc1	–	21	–
CCCCCCCCCCNC(=O)CCC	–	66	–

Continued by falling EC50 [2], values first:

Activity [1]	EC50 [2] [µM]	SMILES	also measured
Active	50	NCCCNCCNCCCN	Activity [3]: Active
–	50	Cc1cc(NNC(=O)C(c2ccccc2)c2ccccc2)c2ccc(C)c(C)c2n1	–
Active	25	CC1CCCN(CC(O)COc2ccc(C34CC5CC(CC(C5)C3)C4)cc2)C1 (stereo unspecified)	–
Active	25	CN(C)CCNC(=O)COc1ccc(C23CC4CC(CC(C4)C2)C3)cc1	Activity [5]: inactive; Activity [6]: Active
